Assay type in all cases: functional
In assay [1] the test system is OVCAR-4. In words: Growth inhibition of human OVCAR4 cells after 48 hrs by SRB assay. Conditions: OVCAR-4, 48 h. An outline of the steps: (§1)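 NCI panel of about 60 human tumor lines, 48 h continuous exposure at five 10-fold dilutions from 10^-4 to 10^-8 M. SRB protein staining was read as absorbance at time zero, in untreated controls and at each concentration. GI50 is the concentration giving 50% lower net protein increase than controls. TGI is where Ti = Tz, and LC50 is 50% protein loss versus start.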
(In SRB staining, fixed cells bind dye roughly in proportion to their protein.)

The next assay has as its system MOLT-4. The experiment in a line: Cytotoxicity against human MOLT4 cells assessed as cell growth at 10^-5 M after 48 hrs by SRB assay. To be noted: MOLT-4, 48 h, read-out: Activity. Summed up:
(§2)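 NCI human tumor cell line panel from nine cancer types. Each line was inoculated and preincubated 24–48 h, then exposed to a single concentration (10^-5 M) for 48 h. Growth was read by sulforhodamine B protein staining, measured spectrophotometrically. Value reported as percent growth of treated cells relative to untreated controls.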

A further assay deals with Aspergillus niger. In words: Antifungal activity against Aspergillus niger assessed as zone of inhibition of late spore formation at 0.5 mg/mL after 48 to 72 hrs by stiff-plate agar-diffusion method. Conditions: read-out: DIZ.
The test system of assay [2] is Escherichia coli. In words: Antibacterial activity against Escherichia coli assessed as zone of inhibition at 0.5 mg/mL after 24 hrs by stiff-plate agar-diffusion method. Conditions: read-out: DIZ. (In agar diffusion tests the substance spreads into inoculated agar from a disc or well.)
The subject of a further assay is HCT-116. In words: Cytotoxicity against human HCT116 cells assessed as cell growth at 10^-5 M after 48 hrs by SRB assay. Conditions: HCT-116, 48 h, read-out: Activity. An outline of the steps:
(§3)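 NCI 60-cell-line one-dose primary screen: cells inoculated and preincubated 24–48 h, then test agent added at a single 10^-5 M concentration for a further 48 h. Endpoint is sulforhodamine B protein staining read spectrophotometrically. Reported as percent growth relative to untreated control cells.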

In the next assay the test system is NCI-H322M. In words: Cytotoxicity against human NCI-H322M cells assessed as cell growth at 10^-5 M after 48 hrs by SRB assay. To be noted: read-out: Activity. Summed up: as §2
A further assay relates to SK-MEL-5. The experiment in a line: Cytotoxicity against human SK-MEL-5 cells assessed as cell growth at 10^-5 M after 48 hrs by SRB assay. To be noted: SK-MEL-5, 48 h, read-out: Activity. An outline of the steps:
as §2

The test system of the next assay is KM12. The experiment in a line: Cytotoxicity against human KM12 cells assessed as cell growth at 10^-5 M after 48 hrs by SRB assay. To be noted: KM12, 48 h, read-out: Activity. An outline of the steps: as §3
Another assay deals with PC-3. The experiment in a line: Growth inhibition of human PC3 cells after 48 hrs by SRB assay. To be noted: PC-3, 48 h. Summed up: as §1
The test system of the next assay is SN12C. In words: Cytotoxicity against human SN12C cells assessed as cell growth at 10^-5 M after 48 hrs by SRB assay. Conditions: read-out: Activity. Summed up:
as §2

The subject of assay [3] is Photobacterium leiognathi. In words: Antibacterial activity against Photobacterium leiognathi Sh1 assessed as inhibition of bacterial luminescence at 0.1 mg/mL after 10 mins by bioluminometry-based acute action test. Set-up: scale not given: the % may be the effect or the level left. An outline of the steps:
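Marine P. leiognathi Sh1 (Azov Sea shrimp isolate) diluted in chloride solution to 10^5 cells/mL; compounds suspended in DMSO mixed with 1 mL bacterial suspension. Acute test: 10 min at 25 °C, then bioluminescence measured by bioluminometer as % of compound-free control. Tetracycline reference.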

A further assay has as its system IGROV-1. In words: Cytotoxicity against human IGROV1 cells assessed as cell growth at 10^-5 M after 48 hrs by SRB assay. To be noted: IGROV-1, 48 h, read-out: Activity. An outline of the steps: as §3
The test system of another assay is CAKI-1. In words: Cytotoxicity against human Caki1 cells assessed as cell growth at 10^-5 M after 48 hrs by SRB assay. Conditions: CAKI-1, 48 h, read-out: Activity. Summed up: as §3
The test system of assay [4] is Escherichia coli. The experiment in a line: Antibacterial activity against Escherichia coli assessed as zone of inhibition at 0.1 mg/mL after 24 hrs by stiff-plate agar-diffusion method. To be noted: read-out: DIZ.
The test system of assay [5] is OVCAR-4. The experiment in a line: Cytotoxicity against human OVCAR4 cells assessed as cell growth at 10^-5 M after 48 hrs by SRB assay. Conditions: OVCAR-4, 48 h, read-out: Activity. Summed up: as §2
The test system of a further assay is LOX IMVI. In words: Cytotoxicity against human LOXIMVI cells assessed as cell growth at 10^-5 M after 48 hrs by SRB assay. Conditions: read-out: Activity. An outline of the steps:
as §3

The next assay has as its system HT-29. The experiment in a line: Growth inhibition of human HT-29 cells after 48 hrs by SRB assay. To be noted: HT-29, 48 h. Summed up:
as §1

Where [6] appears, read: read-out: pLC50 (the source's name) (converted).

Each structure is given as a SMILES string.

Usually GI50 stands for the concentration at which growth is held to half of that of the control.

Take `CCC1C2CCC(C2)C1NC(=O)CSc1nc2ccccc2c2nc(=O)c(-c3ccc(OC)cc3)nn12` (stereo not drawn): the GI50 is 1.66 µM with OVCAR-4 [1], 2.82 µM with PC-3 and 3.24 µM in the assay on HT-29. Besides, the results for the CC50 in the assay on OVCAR-4 [1] (setting [6]), in the assay with PC-3 (setting [6]) and in the assay with HT-29 (setting [6]) were 43.7 µM, greater than 50.1 µM and greater than 50.1 µM, respectively. The TGI is 6.31 µM with OVCAR-4 [1] (read-out: pTGI (converted)), 24.5 µM with PC-3 (read-out: pTGI (converted)) and greater than 50.1 µM in the assay on HT-29 (read-out: pTGI). Further, the growth at 10 µM in the assay on MOLT-4 was found to be 11.4%; with HCT-116, 64.3%; in the assay on NCI-H322M, 65.6%; in the assay on SK-MEL-5 it was 59.8%; in the assay on KM12 it was 68.3%; in the assay on SN12C, 57.8%. Moreover, the growth at 10 µM in the assay with IGROV-1 is 17%; in the assay on CAKI-1, 36.1%; with OVCAR-4 [5], -58.5%; in the assay on LOX IMVI, 70.5%. In addition, the zone of inhibition at 500 µg/mL in the assay on Aspergillus niger is 18 mm; with Escherichia coli [2] it was 0 mm. In addition, the Activity in assay [3] is recorded as 84%. Further, the zone of inhibition at 100 µg/mL in the assay with Escherichia coli [4] was determined as 0 mm.

Values taken from ChEMBL document CHEMBL1914438, “Synthesis and biological activity of novel N-cycloalkyl-(cycloalkylaryl)-2-[(3-R-2-oxo-2H-[1,2,4]triazino[2,3-c]quinazoline-6-yl)thio]acetamides” (2011).
